Key:
Plasmodium falciparum [1] = assay: Antimalarial activity against chloroquine-resistant Plasmodium falciparum W2 cultured in human erythrocytes assessed as inhibition of parasite growth at 5 uM incubated for 48 hrs by YOYO-1 staining based flow cytometry; format: functional; details: W2, 48 h
How it was run: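 W2 P. falciparum grown in human erythrocytes in RPMI-1640 with 10% human serum or 0.5% Albumax, under 3% O2/5% CO2/92% N2. Sorbitol-synchronised rings at 2% hematocrit, 1% parasitemia, exposed to one concentration for 48 h. Cells fixed in 2% formaldehyde, stained with YOYO-1, and parasites per erythrocyte counted by flow cytometry. Value given as percent inhibition versus untreated control.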

Plasmodium falciparum [2] = assay: Antimalarial activity against chloroquine-resistant Plasmodium falciparum W2 cultured in human erythrocytes assessed as inhibition of parasite growth incubated for 48 hrs by YOYO-1 staining based flow cytometry; format: functional, organism-based; details: W2, 48 h
Plasmodium falciparum [3] = assay: Antimalarial activity against chloroquine-sensitive Plasmodium falciparum 3D7 cultured in human erythrocytes incubated for 48 hrs by [3H]-hypoxanthine incorporation assay; format: functional, organism-based
How it was run: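 3D7 parasites in human erythrocytes, RPMI-1640 with 0.5% Albumax II, […], 37 °C, 5% O2/5% CO2. Asynchronous cultures (0.5% parasitemia, 2% hematocrit) given 3-fold serial dilutions for 24 h. [3H]hypoxanthine then added for a further 24 h, and incorporation counted by scintillation. Normalised to drug-free infected cells. IC50 from at least three independent experiments.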

Jurkat = assay: Cytotoxicity against human Jurkat cells incubated for 72 hrs by MTT assay; format: cell-based
Plasmodium berghei [4] = assay: Antiplasmodial activity against Plasmodium berghei infected in Swiss Webster mouse assessed as mouse survival at 30 mg/kg, po dosed once daily for 4 consecutive days beginning 1 hr after initial infection and measured on day 14 post infection by Giemsa staining method; format: functional
How it was run: (§1)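 Female Swiss Webster mice (about 20 g) were infected ip with 6 × 10^6 P. berghei-infected erythrocytes from a donor mouse. They were dosed by oral gavage once daily for 4 days, starting 1 h post-infection, in PEG 300/propylene glycol/water (55/25/20 by weight). Parasitemia was read daily on Giemsa smears from day 4, and mice were euthanized above 50% parasitemia. Percent survival was tracked to 21 days.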

Plasmodium berghei [5] = assay: Antiplasmodial activity against Plasmodium berghei infected in Swiss Webster mouse assessed as mouse survival at 30 mg/kg, po dosed once daily for 4 consecutive days beginning 1 hr after initial infection and measured on day 9 post infection by Giemsa staining method; format: functional; how it was run: as §1
Plasmodium berghei [6] = assay: Antiplasmodial activity against Plasmodium berghei infected in Swiss Webster mouse assessed as mouse survival at 30 mg/kg, po dosed once daily for 4 consecutive days beginning 1 hr after initial infection and measured on day 16 to 19 post infection by Giemsa staining method; format: functional; how it was run: as §1
Plasmodium berghei [7] = assay: Antiplasmodial activity against Plasmodium berghei infected in Swiss Webster mouse assessed as mouse survival at 30 mg/kg, po dosed once daily for 4 consecutive days beginning 1 hr after initial infection and measured on day 15 post infection by Giemsa staining method; format: functional; how it was run: as §1
Plasmodium berghei [8] = assay: Antiplasmodial activity against Plasmodium berghei infected in Swiss Webster mouse assessed as mouse survival at 30 mg/kg, po dosed once daily for 4 consecutive days beginning 1 hr after initial infection and measured on day 18 post infection by Giemsa staining method; format: functional; how it was run: as §1
Plasmodium berghei [9] = assay: Antiplasmodial activity against Plasmodium berghei infected in Swiss Webster mouse assessed as mouse survival at 30 mg/kg, po dosed once daily for 4 consecutive days beginning 1 hr after initial infection and measured on day 12 post infection by Giemsa staining method; format: functional; how it was run: as §1
Plasmodium berghei [10] = assay: Antiplasmodial activity against Plasmodium berghei infected in Swiss Webster mouse assessed as mouse survival at 30 mg/kg, po dosed once daily for 4 consecutive days beginning 1 hr after initial infection and measured on day 10 post infection by Giemsa staining method; format: functional
How it was run: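 Female Swiss Webster mice (about 20 g) infected ip with 6 × 10^6 P. berghei-infected erythrocytes. Oral gavage once daily for 4 days, starting 1 h after infection. Vehicle PEG300/propylene glycol/water (55/25/20 by weight). Giemsa-smear parasitemia counted daily from day 4. Mice euthanised above 50% parasitemia. Survival followed to day 21, 5 mice per dose, chloroquine 30 mg/kg as reference.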

Plasmodium berghei [11] = assay: Antiplasmodial activity against Plasmodium berghei infected in Swiss Webster mouse assessed as mouse survival at 30 mg/kg, po dosed once daily for 4 consecutive days beginning 1 hr after initial infection and measured on day 20 post infection by Giemsa staining method; format: functional; how it was run: as §1
Plasmodium berghei [12] = assay: Antiplasmodial activity against Plasmodium berghei infected in Swiss Webster mouse assessed as mouse survival at 30 mg/kg, po dosed once daily for 4 consecutive days beginning 1 hr after initial infection and measured on day 8 post infection by Giemsa staining method; format: functional; how it was run: as §1
Plasmodium berghei [13] = assay: Antiplasmodial activity against Plasmodium berghei infected in Swiss Webster mouse assessed as mouse survival at 30 mg/kg, po dosed once daily for 4 consecutive days beginning 1 hr after initial infection and measured on day 4 post infection by Giemsa staining method; format: functional; how it was run: as §1
Plasmodium berghei [14] = assay: Antiplasmodial activity against Plasmodium berghei infected in Swiss Webster mouse assessed as mouse survival at 30 mg/kg, po dosed once daily for 4 consecutive days beginning 1 hr after initial infection and measured on day 11 post infection by Giemsa staining method; format: functional; how it was run: as §1
Plasmodium berghei [15] = assay: Antiplasmodial activity against Plasmodium berghei infected in Swiss Webster mouse assessed as mouse survival at 30 mg/kg, po dosed once daily for 4 consecutive days beginning 1 hr after initial infection and measured on day 6 post infection by Giemsa staining method; format: functional; how it was run: as §1
Plasmodium berghei [16] = assay: Antiplasmodial activity against Plasmodium berghei infected in Swiss Webster mouse assessed as mouse survival at 30 mg/kg, po dosed once daily for 4 consecutive days beginning 1 hr after initial infection and measured on day 13 post infection by Giemsa staining method; format: functional; how it was run: as §1
Plasmodium berghei [17] = assay: Antiplasmodial activity against Plasmodium berghei infected in Swiss Webster mouse assessed as mouse survival at 30 mg/kg, po dosed once daily for 4 consecutive days beginning 1 hr after initial infection and measured on day 5 post infection by Giemsa staining method; format: functional; how it was run: as §1
Plasmodium berghei [18] = assay: Antiplasmodial activity against Plasmodium berghei infected in Swiss Webster mouse assessed as mouse survival at 30 mg/kg, po dosed once daily for 4 consecutive days beginning 1 hr after initial infection and measured on day 7 post infection by Giemsa staining method; format: functional; how it was run: as §1

Structure (SMILES)	IC50 (Plasmodium falciparum [2])	IC50 (Plasmodium falciparum [3])	also measured
CCOC(=O)c1ccc(Oc2ccc3c(c2)B(O)OC3)cc1			inhibition at 5 µM (Plasmodium falciparum [1]): 0%
CCOC(=O)c1ccc(Oc2ccc3c(c2)B(O)OC3)nc1			inhibition at 5 µM (Plasmodium falciparum [1]): 0%
COC(=O)c1ccc(Oc2ccc3c(c2)B(O)OC3)cn1	23 nM	120 nM	IC50 (Jurkat): > 100000 nM
COC(=O)c1cnc(Oc2ccc3c(c2)B(O)OC3)nc1			inhibition at 5 µM (Plasmodium falciparum [1]): 80%
COC(=O)c1ccc(Oc2ccc3c(c2)B(O)OC3)nn1	82 nM	100 nM	
OB1OCc2ccc(Oc3cnccn3)cc21	9380 nM	> 5000 nM	
N#Cc1cnc(Oc2ccc3c(c2)B(O)OC3)cn1	470 nM	3250 nM	
OCc1cnc(Oc2ccc3c(c2)B(O)OC3)cn1	440 nM	2240 nM	
NCc1cnc(Oc2ccc3c(c2)B(O)OC3)cn1	110 nM	470 nM	
CN(C)Cc1cnc(Oc2ccc3c(c2)B(O)OC3)cn1	> 10000 nM	> 5000 nM	
CNC(=O)c1cnc(Oc2ccc3c(c2)B(O)OC3)cn1	240 nM	320 nM	
CCNC(=O)c1cnc(Oc2ccc3c(c2)B(O)OC3)cn1	120 nM	870 nM	IC50 (Jurkat): 79900 nM
CN(C)C(=O)c1cnc(Oc2ccc3c(c2)B(O)OC3)cn1	150 nM	960 nM	IC50 (Jurkat): > 100000 nM
O=C(NCCO)c1cnc(Oc2ccc3c(c2)B(O)OC3)cn1	> 10000 nM	5900 nM	
CN(C)CCNC(=O)c1cnc(Oc2ccc3c(c2)B(O)OC3)cn1	6660 nM	> 5000 nM	
CC(C)S(=O)(=O)NC(=O)c1cnc(Oc2ccc3c(c2)B(O)OC3)cn1	190 nM	130 nM	
O/N=C/c1cnc(Oc2ccc3c(c2)B(O)OC3)cn1	1770 nM	3000 nM	

Structure (SMILES)	IC50 (Plasmodium falciparum [2])	IC50 (Plasmodium falciparum [3])	also measured
N/C(=N\O)c1cnc(Oc2ccc3c(c2)B(O)OC3)cn1	> 10000 nM	> 5000 nM	
CC1(C)COC(c2cnc(Oc3ccc4c(c3)B(O)OC4)cn2)=N1	800 nM	1460 nM	
Cc1nnc(-c2cnc(Oc3ccc4c(c3)B(O)OC4)cn2)o1	> 10000 nM	> 5000 nM	
OB1OCc2ccc(Oc3cnc(-c4nnn[nH]4)cn3)cc21	> 10000 nM	> 5000 nM	
CCOC(=O)c1cnc(Oc2ccc3c(c2)B(O)OC3)cn1	0.5 nM	4.4 nM	IC50 (Jurkat): 16800 nM
CC(C)OC(=O)c1cnc(Oc2ccc3c(c2)B(O)OC3)cn1	1.2 nM	1.4 nM	IC50 (Jurkat): > 100000 nM
CC(C)COC(=O)c1cnc(Oc2ccc3c(c2)B(O)OC3)cn1	0.5 nM	2.5 nM	IC50 (Jurkat): 17600 nM
CCCCOC(=O)c1cnc(Oc2ccc3c(c2)B(O)OC3)cn1	0.2 nM	0.7 nM	IC50 (Jurkat): > 100000 nM
CC(C)(C)OC(=O)c1cnc(Oc2ccc3c(c2)B(O)OC3)cn1	19 nM	22 nM	IC50 (Jurkat): > 100000 nM
CC(C)CCOC(=O)c1cnc(Oc2ccc3c(c2)B(O)OC3)cn1	0.4 nM	2 nM	
O=C(OC1CCCCC1)c1cnc(Oc2ccc3c(c2)B(O)OC3)cn1	0.7 nM	2.9 nM	IC50 (Jurkat): 52400 nM
CC(C)(C)COC(=O)c1cnc(Oc2ccc3c(c2)B(O)OC3)cn1	6.6 nM	8.9 nM	
CC(C)(N)COC(=O)c1cnc(Oc2ccc3c(c2)B(O)OC3)cn1	190 nM	250 nM	
C[C@@H]1CC[C@H]2[C@@H](C)C(=O)O[C@@H]3O[C@@]4(C)CC[C@@H]1[C@]32OO4 [ARTEMISININ]	6 nM		
O=C1C(O)=C([C@H]2CC[C@H](c3ccc(Cl)cc3)CC2)C(=O)c2ccccc21 [ATOVAQUONE]		1 nM	
CCN(CC)CCCC(C)Nc1ccnc2cc(Cl)ccc12 (stereo not drawn) [CHLOROQUINE]			survival at 30 mg/kg (Plasmodium berghei [4]): 100%; survival at 30 mg/kg (Plasmodium berghei [5]): 100%; survival at 30 mg/kg (Plasmodium berghei [6]): 100%; survival at 30 mg/kg (Plasmodium berghei [7]): 100%; survival at 30 mg/kg (Plasmodium berghei [8]): 100%; survival at 30 mg/kg (Plasmodium berghei [9]): 100%; survival at 30 mg/kg (Plasmodium berghei [10]): 100%; survival at 30 mg/kg (Plasmodium berghei [11]): 20%; survival at 30 mg/kg (Plasmodium berghei [12]): 100%; survival at 30 mg/kg (Plasmodium berghei [13]): 100%; survival at 30 mg/kg (Plasmodium berghei [14]): 100%; survival at 30 mg/kg (Plasmodium berghei [15]): 100%; survival at 30 mg/kg (Plasmodium berghei [16]): 100%; survival at 30 mg/kg (Plasmodium berghei [17]): 100%; survival at 30 mg/kg (Plasmodium berghei [18]): 100%

Source: ChEMBL document CHEMBL3580633, “Benzoxaborole antimalarial agents. Part 4. Discovery of potent 6-(2-(alkoxycarbonyl)pyrazinyl-5-oxy)-1,3-dihydro-1-hydroxy-2,1-benzoxaboroles” (J Med Chem, 2015)
